TLR9-MyD88 block – TLR9-MyD88 interaction inhibition; CHO BLA complementation TLR9-MyD88, CCF4 FRET ratio; 0.21% of 340,000 active; AID 504734; inhibition, % at 4.98 µM;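 active = inhibition above the mean over all tested compounds plus 3 SD, cut at about 21% in these data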;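 note: 0% = DMSO only wells and 100% = clavulanate BLA inhibitor control wells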
b-catenin transl – modulators of beta-catenin nuclear translocation | HeLa beta-catenin nuclear translocation, immunofluorescence imaging | 0.3% of 190,000 active | nuclear translocation activity, % at 5 µM;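 active = nuclear translocation activity above 50% at 5 µM, with a well cell count of 50 or more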;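 note: per-cell ratio of nuclear to cytoplasmic median beta-catenin stain intensity; plate controls were DMSO negative control for no effect and GSK-3 inhibitor IX positive control for full effect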
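assay system = human HeLa cells, endogenous beta-catenin | times = compound treatment 24 h, 37°C, 5% CO2 | detection = Anti-beta-catenin immunofluorescence on PFA-fixed, Triton-permeabilized cells, DAPI nuclei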
MT stabilizer – microtubule stabilizers in HeLa cells | % tubulin-high responders, % at 10 µM | 0.83% of 200,000 active | HeLa tubulin immunostaining HCS, 24 h; share of cells brighter than vehicle mean+2SD | AID 2205;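 active = plate Z-score above 3 for both tubulin-high and condensed-nucleus cell shares, with cell loss under 80%, at 10 µM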;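 note: anti alpha tubulin signal scored within the nucleus-defined area of each cell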
TLR4-MyD88 BLA – TLR4-MyD88 interaction inhibition in cells; O00206+Q99836; 0.18% of 200,000 active; HeLa CL3-4 TLR4/MyD88 BLA complementation, FRET ratio; inhibition, % at 8.4 µM; in the data active = inhibition above about 25%;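 note: 0% = vehicle and 100% = reference inhibitor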
Hsp70 activator – switches on Hsp70 transcription; AID 1203; 0.04% of 200,000 active; HeLa Hsp70 promoter luciferase reporter, luminescence; scaled: vehicle 0, proteasome-inhibitor control 100%; activation, % at 10 µM;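 active = activation above the mean across all tested compounds plus 3 SD, cutoff set per campaign, cut at about 5.5% in these data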;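 note: 100% = MG132 at 30 µM as the positive control and 0% = DMSO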
NOD2 RIPK2 PPI – blocks binding of human NOD2 to RIPK2; O43353; CHO BLA complementation NOD2-RIPK2, CCF4 ratio; inhibition, % at 4.98 µM; 0.38% of 360,000 active; in the data active = inhibition above about 21%;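 note: 0% = vehicle only and 100% = reference blocker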
* hit, by the source's call; nt = no result shown. Rows were chosen to be rich in hits. Some 1% of all compounds tested hit in one or more screens of this group.

SMILES | TLR9-MyD88 block | b-catenin transl | MT stabilizer | TLR4-MyD88 BLA | Hsp70 activator | NOD2 RIPK2 PPI
Cc1nc2c3cc(Cl)ccc3n(CCN3CCCCC3)c2s1 | 4 | 97* | 24* | -2 | 0 | -3
Cc1cc2nc(-c3ccc(SCc4ccc(C(=O)O)cc4)nc3)[nH]c2cc1C | 5 | 12 | 18* | -28 | 0 | 1
O=C(/C=C/c1cccs1)Nc1ccc(Br)cn1 | 5 | 166* | 7 | -8 | 0 | 2
COc1ccc(-c2oc(NC(=O)CSc3ncn[nH]3)c(C#N)c2-c2ccc(OC)cc2)cc1 | 18 | 0 | 47* | 0 | 0 | 16
O=C(Nc1ccc2c(c1)OCCO2)C(CCc1ccccc1)N1CCC(Cc2ccccc2)CC1 (stereo unspecified) | nt | nt | nt | nt | nt | 1
Cc1ccc(OCCCC(=O)NCc2ccco2)cc1 | -12 | -2 | 1 | 0 | -1 | -7
CCO[C@H]1OC(C(=O)NCc2nc3ccccc3[nH]2)=C[C@@H](c2ccccc2)[C@@H]1CCCO | -7 | -2 | 3 | 1 | 0 | -10
CSc1ccccc1NC(=O)CSCc1ccc(C)cc1 | 5 | 7 | 30* | -2 | 0 | -7
CCOC(=O)c1ccccc1NC(=O)CN(c1ccc(OCC)cc1)S(C)(=O)=O | nt | 69* | 13 | -1 | 0 | nt
CCOc1cc(N2CCOCC2)c(OCC)cc1NC(=O)COC(=O)CCOc1cc(C)ccc1C | -3 | nt | nt | nt | nt | 2
Cc1cccc(/C=C2\Oc3cc(OS(C)(=O)=O)ccc3C2=O)c1 | -8 | -2 | 2 | 5 | 0 | -6
O=C(NCCN1CCC(n2c(=O)[nH]c3ccccc32)CC1)c1ccc(F)cc1Cl | nt | nt | nt | nt | nt | 10
CNc1ccc(Br)cc(C(=O)/C=C/c2cccc(OC)c2OC)c1=O | 1 | -1 | 4 | -1 | 0 | 1
O=C(COc1coc(CN2CCCc3ccccc32)cc1=O)Nc1ccccc1 | -8 | nt | nt | nt | nt | -2
Cc1ccccc1C=Nc1ccccc1C(N)=O | -8 | 28 | 22* | -15 | 0 | 5
Cc1cc2c(cc(C(=O)OCC(=O)NCc3cccs3)n2C(C)C)o1 | -1 | 65* | 30* | 0 | 0 | -2
Cn1c(NCCN2CCCC2)nc2cc(-c3ccsc3)sc2c1=O | nt | nt | nt | nt | nt | -2
COc1ccccc1N=CC1=C(O)CC(c2ccccc2)CC1=O (stereo unspecified) | -1 | 96* | 5 | 17 | 0 | -2
COc1ccccc1-c1nn2c(C(F)(F)F)nnc2s1 | -8 | -3 | 14* | 0 | 0 | -4
CC(C)c1ccc(/C=N/NC(=O)c2ccccc2Cl)cc1 | -9 | -1 | 23* | -15 | 1 | -3
COc1cc(OC)c(C#N)c(S(=O)(=O)Cc2ccccc2)c1 | 8 | 0 | 2 | -7 | 0 | -2
O=C(N/N=C/c1ccc(Cl)cc1Cl)Nc1ccccc1 | 11 | 10 | 19* | -6 | 0 | -11
CCCS(=O)(=O)NC(=O)C1(C)CCCN(C(=O)c2cc(OC)c(OC)c(OC)c2)C1 (stereo unspecified) | nt | nt | nt | nt | nt | -1
CCOC(=O)c1c(NC(=O)CN2C(=O)NC(C)(c3ccccc3)C2=O)sc(C)c1C (stereo unspecified) | 16 | 62* | 13* | -16 | 0 | 7
Cc1cc(NC(=O)c2cc(-c3ccco3)on2)nn1Cc1ccc(Cl)cc1 | -10 | nt | 18* | 2 | 0 | -7
N#C/C(=C/c1ccc(N2CCOCC2)o1)c1ccc(Cl)cc1 | 14 | 0 | 48* | 9 | 1 | 17
CC(C)(C)[C@H]1COC(=O)[C@@H](Cc2ccc(F)cc2)CC/C=C/C[C@@H](CC(=O)N[C@H](CO)Cc2ccccc2)C(=O)N1 | -2 | nt | nt | nt | nt | 5
O=C(Nc1ccc2c(c1)OCO2)c1cc(C2CCCN(C(=O)CCc3ccccc3)C2)on1 (stereo unspecified) | nt | nt | nt | nt | nt | -3
CC(C)=CCC/C(C)=C/CNC(=O)C[C@H]1C[C@H](C(=O)N2CCCCC2)[C@@]2(C)c3[nH]c4cc(CCC(=O)N(C)C)ccc4c3CCN2C1=O | 2 | nt | nt | nt | nt | 10
CC(C)(C)n1ncc2c(=O)n(CC(=O)NCc3ccc(F)cc3)cnc21 | -1 | 0 | 47* | 7 | 0 | -6

Compound activity from PubChem.
